{"source": "paper PMC7931646", "about": "(The Journal of Experimental Medicine, 2021)", "key": {"[1]": {"experiment": "Liver microsomal stability, rat", "format": "in vitro ADME", "conditions": "liver microsomes", "in_short": "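Test compound at 1 µM was incubated for 30 min with liver microsomes at 1 mg/ml (human, rat or mouse). Result is percent of parent compound remaining.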"}, "[2]": {"test_system": "S. typhimurium strains TA1535, TA1537, TA98, TA100 and E. coli strain WP2 (uvrA)", "experiment": "GLP Salmonella–Escherichia coli/microsome plate incorporation", "format": "cell-based, Salmonella typhimurium", "conditions": "two S. typhimurium strains (T98 and T100), only with Aroclor-induced rat liver S9", "in_short": "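GLP plate-incorporation mutagenicity test using S. typhimurium TA1535, TA1537, TA98 and TA100 and E. coli WP2 (uvrA). Each strain was run with and without a metabolic activation mix of Aroclor 1254–induced rat liver microsomes (S9). Read-out is revertant bacterial growth.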"}, "[3]": {"experiment": "GLP cardiopulmonary safety pharmacology study in NHPs", "format": "in vivo, NHP", "conditions": "NHPs, 10, 30 and 60 mg/kg"}}}
{"smiles": "COc1nc(-c2cc(C)c(N[C@@H](C)c3cc(F)cc(F)c3)nn2)ccc1-n1cnc(C)c1", "note": "[Compound 2, (S)-N-(1-(3,5-difluorophenyl)ethyl)-6-(6-methoxy-5-(4-methyl-1H-imidazol-1-yl)pyridin-2-yl)-4-methylpyridazin-3-amine]", "values": [{"measurement": "remaining at 0.5 h, 1 µM", "setting": "[1]", "result": 76, "unit": "%"}, {"measurement": "GLP Ames bacterial mutagenicity result", "setting": "[2]", "result": "positive"}, {"measurement": "effect on electrocardiogram parameters, including corrected QT interval", "setting": "[3]", "result": "no significant effect"}]}
